Active and inactive are the calls of the source. The calls are words filed in the database; no cut-off is given here.
Key:
[1] = target: Proto-oncogene tyrosine-protein kinase Src (Homo sapiens) (UniProt P12931); assay: Inhibition of recombinant c-Src at 1 uM
Outline: (§1)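 Commercial kinase profiling panel: recombinant enzymes (including FAK kinase domain 411-686 a.a.) tested with 1 μM compound, 10 μM ATP and kinase substrates; % inhibition versus untreated; mean ± SE of two independent experiments.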

[2] = target: Platelet-derived growth factor receptor alpha (Homo sapiens) (UniProt P16234); assay: Inhibition of recombinant PDGFRa at 1 uM; outline: as §1
[3] = target: PI3-kinase p110-delta/p85-alpha (Homo sapiens) (UniProt P27986+O00329); assay: Inhibition of recombinant PI3 kinase p110delta/p85-alpha subunit at 1 uM; outline: as §1
[4] = target: Hepatocyte growth factor receptor (Homo sapiens) (UniProt P08581); assay: Inhibition of recombinant Met at 1 uM; outline: as §1
C8161 = assay: Cytotoxicity against human C8161 cells assessed as decrease in cell viability at 100 uM after 24 hrs by MTT assay; type: functional, cell-based
Outline: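 Cells from breast cancer and melanoma lines were exposed to compound for 24 h and viability was read by MTT assay. A reference FAK inhibitor served as the control.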

BT-474 [5] = assay: Cytotoxicity against human BT474 cells assessed as decrease in cell viability at 100 uM after 24 hrs by MTT assay; type: functional, cell-based
Outline: (§2)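 Cells given each compound at 100 μM for 24 h, then MTT viability assay; known FAK inhibitor 1a used as reference control.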

HT-29 = assay: Cytotoxicity against human HT-29 cells assessed as decrease in cell viability at 100 uM after 24 hrs by MTT assay; type: functional, cell-based
[6] = target: Insulin-like growth factor 1 receptor (Homo sapiens) (UniProt P08069); assay: Inhibition of recombinant IGF1R at 1 uM; outline: as §1
[7] = Effect on human MCF10A cell survival assessed as cell detachment at 100 uM after 24 hrs by hemocytometer; type: ADME, cell-based; settings: mcf-10a
Outline: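 Normal breast MCF10A cells were treated with a range of compound doses. Detached cells were counted on a hemacytometer, and values are means ± standard errors of three independent experiments.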

MCF7 = assay: Cytotoxicity against human MCF7 cells assessed as decrease in cell viability at 100 uM after 24 hrs by MTT assay; type: functional, cell-based; outline: as §2
[8] = target: Focal adhesion kinase 1 (Homo sapiens) (UniProt Q05397); assay: Inhibition of total FAK autophosphorylation in human BT474 cells at 100 uM after 24 hrs by Western blotting; type: cell-based; settings: BT-474
Sequence of Focal adhesion kinase 1 (Homo sapiens) (Q05397 2-1052 limits assumed): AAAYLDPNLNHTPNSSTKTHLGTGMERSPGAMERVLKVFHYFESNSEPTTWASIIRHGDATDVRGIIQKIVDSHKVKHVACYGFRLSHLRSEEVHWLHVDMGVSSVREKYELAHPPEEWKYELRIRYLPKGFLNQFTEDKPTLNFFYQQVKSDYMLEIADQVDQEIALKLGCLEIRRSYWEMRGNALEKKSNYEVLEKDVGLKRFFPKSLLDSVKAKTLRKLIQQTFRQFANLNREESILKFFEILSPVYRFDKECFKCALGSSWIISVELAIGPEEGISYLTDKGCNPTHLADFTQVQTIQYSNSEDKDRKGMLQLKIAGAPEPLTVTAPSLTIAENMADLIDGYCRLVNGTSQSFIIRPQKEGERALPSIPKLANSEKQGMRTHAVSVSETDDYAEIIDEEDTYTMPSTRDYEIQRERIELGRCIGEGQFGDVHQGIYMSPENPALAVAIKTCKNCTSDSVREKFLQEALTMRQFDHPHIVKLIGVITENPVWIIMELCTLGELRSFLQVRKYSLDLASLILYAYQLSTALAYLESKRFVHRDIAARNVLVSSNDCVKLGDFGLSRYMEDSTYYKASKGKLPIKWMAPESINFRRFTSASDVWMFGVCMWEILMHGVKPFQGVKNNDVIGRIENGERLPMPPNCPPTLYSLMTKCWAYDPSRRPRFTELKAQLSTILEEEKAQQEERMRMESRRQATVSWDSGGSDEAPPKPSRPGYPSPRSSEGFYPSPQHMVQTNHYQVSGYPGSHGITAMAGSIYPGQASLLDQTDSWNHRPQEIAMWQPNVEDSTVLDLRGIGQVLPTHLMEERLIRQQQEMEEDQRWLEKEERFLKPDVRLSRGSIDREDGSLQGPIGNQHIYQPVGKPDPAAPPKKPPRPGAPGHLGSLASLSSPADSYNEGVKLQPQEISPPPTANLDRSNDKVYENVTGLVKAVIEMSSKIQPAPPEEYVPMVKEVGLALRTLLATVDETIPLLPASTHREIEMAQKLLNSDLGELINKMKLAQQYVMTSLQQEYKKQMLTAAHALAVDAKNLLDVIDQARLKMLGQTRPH
Outline: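 BT474 lysates immunoprecipitated with FAK antibody, blotted with phosphotyrosine antibody, then stripped and reprobed for FAK.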

BT-474 [9] = assay: Cytotoxicity against human BT474 cells assessed as decrease in cell viability after 24 hrs by MTT assay; type: functional, cell-based
Outline: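 BT474 breast cancer cells exposed to a range of doses for 24 h; viability by MTT; mean of triplicate determinations ± SD versus untreated cells.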

[10] = target: Protein-tyrosine kinase 2-beta (Homo sapiens) (UniProt Q14289); assay: Inhibition of recombinant Pyk2 at 1 uM; outline: as §1
Sequence of Protein-tyrosine kinase 2-beta (Homo sapiens) (Q14289 whole entry, looked up): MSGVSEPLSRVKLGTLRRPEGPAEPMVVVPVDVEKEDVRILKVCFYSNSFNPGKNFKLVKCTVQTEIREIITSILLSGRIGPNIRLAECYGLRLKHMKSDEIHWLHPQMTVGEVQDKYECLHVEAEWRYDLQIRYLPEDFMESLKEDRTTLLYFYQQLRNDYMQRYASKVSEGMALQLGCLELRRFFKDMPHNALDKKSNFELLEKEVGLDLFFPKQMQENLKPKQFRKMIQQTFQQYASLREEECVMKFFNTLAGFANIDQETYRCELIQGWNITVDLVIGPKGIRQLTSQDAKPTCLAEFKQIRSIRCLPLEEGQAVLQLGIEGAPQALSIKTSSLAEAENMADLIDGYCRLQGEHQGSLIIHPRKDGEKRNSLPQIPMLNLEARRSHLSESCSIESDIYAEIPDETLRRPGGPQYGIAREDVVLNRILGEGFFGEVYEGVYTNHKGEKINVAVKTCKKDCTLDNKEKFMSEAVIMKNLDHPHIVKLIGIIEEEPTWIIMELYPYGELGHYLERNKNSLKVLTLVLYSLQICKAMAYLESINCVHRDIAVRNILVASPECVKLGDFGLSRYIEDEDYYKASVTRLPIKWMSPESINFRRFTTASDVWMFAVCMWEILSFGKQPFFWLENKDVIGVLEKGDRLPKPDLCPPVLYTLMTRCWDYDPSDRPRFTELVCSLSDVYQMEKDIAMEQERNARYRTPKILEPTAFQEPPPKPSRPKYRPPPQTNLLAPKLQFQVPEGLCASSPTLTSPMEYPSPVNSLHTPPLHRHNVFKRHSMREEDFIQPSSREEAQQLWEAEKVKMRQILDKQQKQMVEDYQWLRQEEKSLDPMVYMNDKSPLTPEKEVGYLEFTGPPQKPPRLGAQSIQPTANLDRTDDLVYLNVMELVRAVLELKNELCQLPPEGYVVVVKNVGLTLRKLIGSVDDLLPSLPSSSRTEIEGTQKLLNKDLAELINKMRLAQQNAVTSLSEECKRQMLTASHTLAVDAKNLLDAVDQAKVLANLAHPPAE

BT-474 [11] = assay: Induction of apoptosis in human BT474 cells assessed as cleavage of 89 kDa PARP at 100 uM after 24 hrs by Western blotting; type: functional, cell-based
Outline: (§3)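 BT474 cells treated at various doses; lysates immunoblotted with PARP antibody, scoring cleaved 89 kDa fragment.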

[12] = target: Focal adhesion kinase 1 (Homo sapiens) (UniProt Q05397); assay: Inhibition of FAK-Y397 phosphorylation in human BT474 cells at 100 uM after 24 hrs by Western blotting; type: cell-based; settings: BT-474
Outline: (§4)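 BT474 cells treated 100 μM for 24 h; Western blot with Y397-FAK and Y118-paxillin antibodies, total FAK, paxillin and β-actin as expression/loading references.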

BT-474 [13] = assay: Induction of necrosis in non-apoptotic human BT474 cells after 24 hrs by propidium iodide staining based Zeiss fluorescent microscope; type: functional, cell-based
Outline: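 BT474 cells treated at 10 and 100 μM, collected, stained 10 min with propidium iodide (10 μg/ml) for dead necrotic cells plus Hoechst (10 μg/ml) for nuclei; examined by fluorescence microscopy.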

[14] = target: Protein-tyrosine kinase 2-beta (Homo sapiens) (UniProt Q14289); assay: Inhibition of Pyk2-Y402 phosphorylation in human BT474 cells at 100 uM after 24 hrs by Western blotting; type: cell-based; settings: BT-474
Outline: (§5)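 BT474 cells treated at different doses; Western blot for Y397-FAK then total FAK, plus Y402-Pyk-2; β-actin for loading.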

[15] = target: Focal adhesion kinase 1 (Homo sapiens) (UniProt Q05397); assay: Inhibition of FAK-Y397 phosphorylation in human BT474 cells at 100 uM by Western blotting; type: cell-based; settings: BT-474, TDE = time-dependent effect
Outline: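 BT474 cells given 100 μM for 1–24 h; Y397-FAK and total FAK normalized to β-actin by densitometry, expressed relative to untreated; three independent experiments, mean ± SE.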

Mus musculus [16] = assay: Inhibition of tumor growth in human BT474 cells xenografted in mouse assessed as animal death at 30 mg/kg administered daily for 5 days per week measured after 23 days; type: organism-based, BT-474; design: dose 30 mg/kg; settings: in vivo, 552 h
Outline: (§6)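 BT474 breast cancer cells were injected subcutaneously into 5 mice. Dosing at 30 mg/kg started the day after injection and was given daily, 5 days per week. Five untreated mice served as controls.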

BT-474 [17] = assay: Induction of apoptosis in human BT474 cells at 50 to 100 uM after 24 hrs by […] staining; type: functional
Outline: (§7)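 BT474 cells treated 24 h at various doses; apoptotic nuclei scored by Hoechst staining; means ± SD of four independent experiments versus untreated cells.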

[18] = target: Focal adhesion kinase 1 (Homo sapiens) (UniProt Q05397); assay: Inhibition of recombinant full length FAK autophosphorylation expressed in baculovirus by SDS-PAGE
Outline: (§8)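 In vitro autophosphorylation: 0.1 μg purified recombinant FAK or Pyk-2 with γ-32P-ATP and varying inhibitor doses, 10 min at room temperature; three independent experiments.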

BT-474 [19] = assay: Effect on human BT474 cell survival assessed as cell detachment at 10 uM after 24 hrs by hemocytometer; type: functional
Outline: (§9)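 BT474 cells treated at a range of doses; detached cells counted on a hemacytometer; means ± standard errors of three independent experiments, versus untreated cells.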

BT-474 [20] = assay: Inhibition of tumor growth in human BT474 cells xenografted in mouse assessed as tumor volume at 30 mg/kg administered daily for 5 days per week measured after 23 days; type: functional, organism-based; design: dose 30 mg/kg
Outline: (§10)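 BT474 cells injected subcutaneously into mice (5 per group); dosing at 30 mg/kg daily, 5 days per week, starting the day after injection; untreated mice as controls.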

BT-474 [21] = assay: Inhibition of human BT474 cells adhesion on collagen coated plates at 100 uM after 3 hrs by crystal violet staining
[22] = target: Protein-tyrosine kinase 2-beta (Homo sapiens) (UniProt Q14289); assay: Inhibition of recombinant full length Pyk2 autophosphorylation expressed in baculovirus by SDS-PAGE; outline: as §8
[23] = target: Epidermal growth factor receptor (Homo sapiens) (UniProt P00533); assay: Inhibition of recombinant EGFR at 1 uM; outline: as §1
BT-474 [24] = assay: Induction of apoptosis in human BT474 cells assessed as cleavage of 89 kDa PARP after 24 hrs by Western blotting
BT-474 [25] = assay: Effect on human BT474 cell survival assessed as cell detachment at 100 uM after 24 hrs by hemocytometer; type: functional; outline: as §9
BT-474 [26] = assay: Induction of apoptosis in human BT474 cells assessed as presence of apoptotic nuclei at 100 uM after 24 hrs by […] staining; type: functional, cell-based; outline: as §7
BT-474 [27] = assay: Inhibition of human BT474 cells adhesion on collagen coated plates after 3 hrs by crystal violet staining
[28] = target: Proto-oncogene tyrosine-protein kinase Src (Homo sapiens) (UniProt P12931); assay: Inhibition of c-Src phosphorylation in human BT474 cells at 100 uM after 24 hrs by Western blotting; type: cell-based; settings: BT-474
[29] = target: Focal adhesion kinase 1 (Homo sapiens) (UniProt Q05397); assay: Inhibition of FAK-Y397 phosphorylation in human BT474 cells after 24 hrs by Western blotting; type: cell-based; settings: BT-474; outline: as §5
BT-474 [30] = assay: Effect on human BT474 cell survival assessed as cell detachment at 50 uM after 24 hrs by hemocytometer; type: functional; outline: as §9
[31] = target: RAF proto-oncogene serine/threonine-protein kinase (Homo sapiens) (UniProt P04049); assay: Inhibition of recombinant c-RAF at 1 uM; outline: as §1
A549 = assay: Cytotoxicity against human A549 cells assessed as decrease in cell viability at 100 uM after 24 hrs by MTT assay; type: functional, cell-based
BT-474 [32] = assay: Induction of apoptosis in human BT474 cells assessed as cleavage of 89 kDa PARP at 1 uM after 24 hrs by Western blotting; type: functional, cell-based; outline: as §3
[33] = target: Focal adhesion kinase 1 (Homo sapiens) (UniProt Q05397); assay: Inhibition of recombinant full length FAK-mediated GST-paxillin […] expressed in baculovirus by SDS-PAGE
Outline: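 Purified recombinant FAK (0.1 μg) with GST-paxillin substrate, γ-32P-ATP and varying inhibitor doses, 10 min at room temperature.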

[34] = target: Vascular endothelial growth factor receptor 3 (Homo sapiens) (UniProt P35916); assay: Inhibition of recombinant Flt4 at 1 uM; outline: as §1
Sequence of Vascular endothelial growth factor receptor 3 (Homo sapiens) (P35916 whole entry): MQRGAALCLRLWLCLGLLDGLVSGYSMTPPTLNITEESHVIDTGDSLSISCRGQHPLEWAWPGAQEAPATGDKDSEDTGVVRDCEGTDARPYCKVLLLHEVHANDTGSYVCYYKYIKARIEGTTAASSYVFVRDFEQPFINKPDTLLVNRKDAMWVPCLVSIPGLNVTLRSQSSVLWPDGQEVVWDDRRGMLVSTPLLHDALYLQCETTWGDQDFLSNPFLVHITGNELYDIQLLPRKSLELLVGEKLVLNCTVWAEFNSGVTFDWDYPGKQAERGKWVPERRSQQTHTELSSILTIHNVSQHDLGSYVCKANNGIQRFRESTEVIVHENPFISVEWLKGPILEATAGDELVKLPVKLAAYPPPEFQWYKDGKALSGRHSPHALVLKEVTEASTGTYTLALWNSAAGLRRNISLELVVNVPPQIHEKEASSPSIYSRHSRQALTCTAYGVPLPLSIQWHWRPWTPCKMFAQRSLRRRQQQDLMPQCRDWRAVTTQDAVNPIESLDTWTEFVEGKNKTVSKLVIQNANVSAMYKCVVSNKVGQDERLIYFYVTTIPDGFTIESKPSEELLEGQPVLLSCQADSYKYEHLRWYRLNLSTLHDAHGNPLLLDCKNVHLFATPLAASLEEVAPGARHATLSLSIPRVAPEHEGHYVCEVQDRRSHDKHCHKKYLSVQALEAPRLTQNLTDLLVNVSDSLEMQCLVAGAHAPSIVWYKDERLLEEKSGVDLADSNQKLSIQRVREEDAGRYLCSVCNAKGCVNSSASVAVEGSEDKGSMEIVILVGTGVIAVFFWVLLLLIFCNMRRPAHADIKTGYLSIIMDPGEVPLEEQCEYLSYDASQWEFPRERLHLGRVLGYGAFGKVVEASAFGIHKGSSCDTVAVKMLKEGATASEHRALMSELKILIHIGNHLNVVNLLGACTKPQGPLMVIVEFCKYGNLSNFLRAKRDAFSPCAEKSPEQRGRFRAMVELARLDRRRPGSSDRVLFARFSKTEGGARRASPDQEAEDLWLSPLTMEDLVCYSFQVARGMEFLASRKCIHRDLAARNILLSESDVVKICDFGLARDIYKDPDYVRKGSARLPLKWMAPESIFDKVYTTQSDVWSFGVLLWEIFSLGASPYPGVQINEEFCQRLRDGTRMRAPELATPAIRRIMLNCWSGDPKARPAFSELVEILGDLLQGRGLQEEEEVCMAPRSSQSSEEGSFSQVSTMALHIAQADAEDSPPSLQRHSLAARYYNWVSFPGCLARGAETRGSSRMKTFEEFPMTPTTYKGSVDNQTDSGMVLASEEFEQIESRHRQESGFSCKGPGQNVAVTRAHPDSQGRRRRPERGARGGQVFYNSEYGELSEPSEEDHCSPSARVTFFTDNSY

[35] = target: Vascular endothelial growth factor receptor 3 (Homo sapiens) (UniProt P35916); assay: Inhibition of VEGFR3 phosphorylation in human BT474 cells at 100 uM after 24 hrs by Western blotting; type: cell-based; settings: BT-474
Mus musculus [36] = assay: Inhibition of tumor growth in human BT474 cells xenografted in mouse assessed as animal weight loss at 30 mg/kg administered daily for 5 days per week measured after 23 days; type: organism-based, BT-474; design: dose 30 mg/kg; settings: in vivo, 552 h; outline: as §6
BT-474 [37] = assay: Inhibition of tumor growth in human BT474 cells xenografted in mouse assessed as reduction in tumor weight at 30 mg/kg administered daily for 5 days per week measured after 23 days; type: functional, organism-based; design: dose 30 mg/kg; outline: as §10
BT-474 [38] = assay: Effect on human BT474 cell survival assessed as cell detachment at 100 to 200 uM after 24 hrs by hemocytometer; type: functional; outline: as §9
BT-474 [39] = assay: Effect on human BT474 cell survival assessed as cell detachment after 24 hrs by hemocytometer; type: functional, cell-based; outline: as §9
[40] = target: Focal adhesion kinase 1 (Homo sapiens) (UniProt Q05397); assay: Inhibition of recombinant FAK domain (411 to 686 amino acids) without N terminal domain containing Y397 site at 1 uM; outline: as §1
Paxillin (Homo sapiens) [41] = target: Paxillin (Homo sapiens) (UniProt P49023); assay: Inhibition of paxillin phosphorylation in human BT474 cells at 100 uM after 24 hrs by Western blotting; type: cell-based; settings: BT-474
Sequence of Paxillin (Homo sapiens) (P49023 whole entry): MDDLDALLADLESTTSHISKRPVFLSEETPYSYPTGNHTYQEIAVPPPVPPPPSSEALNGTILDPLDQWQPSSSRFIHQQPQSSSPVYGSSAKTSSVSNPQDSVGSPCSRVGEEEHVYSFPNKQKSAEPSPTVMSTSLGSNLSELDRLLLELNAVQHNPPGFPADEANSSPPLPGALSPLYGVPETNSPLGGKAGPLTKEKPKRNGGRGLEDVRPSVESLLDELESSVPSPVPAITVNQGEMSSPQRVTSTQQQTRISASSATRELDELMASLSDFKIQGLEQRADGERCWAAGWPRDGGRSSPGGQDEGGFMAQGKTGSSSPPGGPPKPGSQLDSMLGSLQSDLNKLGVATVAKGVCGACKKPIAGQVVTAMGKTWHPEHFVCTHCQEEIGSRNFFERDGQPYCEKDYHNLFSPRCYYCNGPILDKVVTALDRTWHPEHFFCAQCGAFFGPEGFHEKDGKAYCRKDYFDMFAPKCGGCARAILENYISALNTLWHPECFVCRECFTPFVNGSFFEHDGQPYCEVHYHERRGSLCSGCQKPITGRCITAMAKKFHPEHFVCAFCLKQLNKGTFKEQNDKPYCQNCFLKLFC

T47D = assay: Cytotoxicity against human T47D cells assessed as decrease in cell viability at 100 uM after 24 hrs by MTT assay; type: functional, cell-based; outline: as §2
Paxillin (Homo sapiens) [42] = target: Paxillin (Homo sapiens) (UniProt P49023); assay: Inhibition of paxillin-Y118 phosphorylation in human BT474 cells at 100 uM after 24 hrs by Western blotting; type: cell-based; settings: BT-474; outline: as §4

Sequence of Proto-oncogene tyrosine-protein kinase Src (Homo sapiens) (P12931 2-536 limits assumed): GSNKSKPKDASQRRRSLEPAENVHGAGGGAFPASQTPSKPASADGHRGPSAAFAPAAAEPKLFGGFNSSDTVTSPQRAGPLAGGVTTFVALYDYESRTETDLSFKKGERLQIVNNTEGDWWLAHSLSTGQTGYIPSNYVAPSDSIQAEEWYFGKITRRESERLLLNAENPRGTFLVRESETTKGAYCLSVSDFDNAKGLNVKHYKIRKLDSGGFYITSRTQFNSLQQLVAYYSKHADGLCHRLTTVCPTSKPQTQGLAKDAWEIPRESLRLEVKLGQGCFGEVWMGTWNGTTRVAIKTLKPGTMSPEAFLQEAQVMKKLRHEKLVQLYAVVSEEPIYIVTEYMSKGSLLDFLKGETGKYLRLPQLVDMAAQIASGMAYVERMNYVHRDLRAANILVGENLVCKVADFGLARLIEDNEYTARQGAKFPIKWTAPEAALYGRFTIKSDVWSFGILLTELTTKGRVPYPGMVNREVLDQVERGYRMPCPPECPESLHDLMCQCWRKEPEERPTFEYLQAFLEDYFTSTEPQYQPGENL

## Cl.Nc1cc(N)c(N)cc1N
[1]
  Activity: inactive
[2]
  Activity: inactive
[3]
  Activity: inactive
[4]
  Activity: inactive
C8161
  Activity: Active
BT-474 [5]
  Activity: Active
HT-29
  Activity: Active
[6]
  Activity: inactive
[7]
  Activity: 15%
MCF7
  Activity: Active
[8]
  Activity: Active
BT-474 [9]
  Activity: Dose-dependent effect
[10]
  Activity: inactive
BT-474 [11]
  Activity: inactive
[12]
  Activity: Active
BT-474 [13]
  Activity: Dose-dependent effect
[14]
  Activity: inactive
[15]
  Activity: tde
Mus musculus [16]
  Activity: Non-toxic
BT-474 [17]
  Activity: <5%
[18]
  Activity: Dose-dependent effect
BT-474 [19]
  Activity: 8%
BT-474 [20]
  Activity: Active
BT-474 [21]
  Activity: Active
[22]
  Activity: inactive
[23]
  Activity: inactive
BT-474 [24]
  Activity: Active
BT-474 [25]
  Activity: 64%
BT-474 [26]
  Activity: inactive
BT-474 [27]
  Activity: Dose-dependent effect
[28]
  Activity: inactive
[29]
  Activity: Dose-dependent effect
BT-474 [30]
  Activity: 38%
[31]
  Activity: inactive
A549
  Activity: Active
BT-474 [32]
  Activity: inactive
[33]
  Activity: Dose-dependent effect
[34]
  Activity: inactive
[35]
  Activity: inactive
Mus musculus [36]
  Activity: Non-toxic
BT-474 [37]
  Activity: Active
BT-474 [38]
  Activity: 64%
BT-474 [39]
  Activity: Dose-dependent effect
[40]
  Activity: inactive
Paxillin (Homo sapiens) [41]
  Activity: Active
T47D
  Activity: Active
Paxillin (Homo sapiens) [42]
  Activity: Active

## Brc1ccc(C[N+]23CN4CN(CN(C4)C2)C3)cc1
C8161
  Activity: Active

From ChEMBL document CHEMBL1140207, “A small molecule inhibitor, 1,2,4,5-benzenetetraamine tetrahydrochloride, targeting the y397 site of focal adhesion kinase decreases tumor growth” (J Med Chem, 2008)
